Measurements from different studies.
OPRK1: Kappa-type opioid receptor (OPRK1, Homo sapiens, UniProt P41145)

Structure (SMILES)	target	assay	conditions	Ki [µM]
Oc1ccc2c3c1O[C@H]1c4ncc(-c5ccccc5)cc4C[C@@]4(OCCCc5cccnc5)[C@@H](C2)N(CC2CC2)CC[C@]314	OPRK1	cell-free assay	–	0.0053
C[C@H]1[C@H]2Cc3ccc(O)cc3[C@]1(C)CCN2CC1CC1	Kappa-type opioid receptor (OPRK1, Homo sapiens, UniProt P41145, I135L)	cell-free assay	–	0.00295
CC[C@H](C)[C@H](NC(=O)[C@H](CCCNC(=N)N)NC(=O)[C@H](CC(C)C)NC(=O)[C@@H](N)Cc1ccccc1)C(=O)N[C@@H](CCCNC(=N)N)C(=O)N1CCC[C@H]1C(=O)N[C@@H](CCCCN)C(=O)O	OPRK1	ligand displacement, radioligand	–	> 10
Fc1ccccc1CC(c1ccccc1)N1CCCC1 (centres unmarked)	OPRK1	ligand displacement, radioligand	–	0.642
CCCC[C@@H](NC(=O)[C@@H](N)Cc1ccc(O)cc1)C(=O)NCC(=O)N[C@@H](Cc1ccc(F)cc1)C(=O)N(C)CCC[C@@]1(c2ccc(F)cc2)OCc2cc(C#N)ccc21	OPRK1	cell-free assay	–	0.068
COc1ccsc1CNCC[C@@]1(c2ccccn2)CCOC2(CCCC2)C1	OPRK1	cell-free assay	–	2.7
Cc1cc(O)cc(C)c1C[C@H](N)C(=O)N1CCc2ccc(Cc3ccccc3[N+](=O)[O-])cc2C1	OPRK1	ligand displacement, radioligand	cell membranes	0.0026
CC(=O)Nc1ccccc1-c1cnc2c(c1)C[C@@]1(OCCCc3ccccc3)[C@H]3Cc4ccc(O)c5c4[C@@]1(CCN3CC1CC1)[C@H]2O5	OPRK1	cell-free assay	–	0.0135
Cc1cc(O)cc(C)c1C[C@H](N)C(=O)N1CCc2ccc(Cc3ccc([N+](=O)[O-])cc3)cc2C1	OPRK1	ligand displacement, radioligand	cell membranes	0.022
C[C@@H](NC(=O)[C@@H](N)Cc1ccc(O)cc1)C(=O)NCC(=O)N[C@@H](Cc1ccccc1)C(=O)N(C)CCC[C@@]1(c2ccc(F)cc2)OCc2cc(C#N)ccc21	OPRK1	cell-free assay	–	0.086
Cc1ccc(Cc2ccc3c(c2)CN(C(=O)[C@@H](N)Cc2c(C)cc(O)cc2C)CC3)cc1	OPRK1	ligand displacement, radioligand	cell membranes	0.233
C[C@@H](NC(=O)[C@@H](N)Cc1ccc(O)cc1)C(=O)NCC(=O)N[C@@H](Cc1ccc(Cl)cc1)C(=O)N(C)CCC[C@@]1(c2ccc(F)cc2)OCc2cc(C#N)ccc21	OPRK1	cell-free assay	–	0.043
Cc1cc(O)cc(C)c1C[C@H](N)C(=O)N1CCc2ccc(Cc3ccccc3N)cc2C1	OPRK1	ligand displacement, radioligand	cell membranes	0.025
CN[C@]1(c2ccccc2Cl)CCCCC1=O	OPRK1	ligand displacement, radioligand	–	8.5
